From ChEMBL document CHEMBL4257575, “Discovery of Novel Flavonoid Dimers To Reverse Multidrug Resistance Protein 1 (MRP1, ABCC1) Mediated Drug Resistance in Cancers Using a High Throughput Platform with "Click Chemistry"” (J Med Chem, 2018)
The source made the active and inactive calls. The calls are words filed in the database; no cut-off is given here.

Experiments:
MRP1 = assay: in vitro; settings: mouse, L929 cells (IC50) versus 2008/MRP1 cells (EC50)
[1] = Cytotoxicity against human 2008/MRP1 cells assessed as cell survival at 2 uM after 5 days by MTS assay relative to control; assay type: cell-based; settings: read-out: Survival
[2] = target: T1, Multidrug resistance-associated protein 1 (Homo sapiens, UniProt P33527); assay: Inhibition of MRP1 in human 2008/MRP1 cells assessed as potentiation of doxorubicin-induced cytotoxicity by measuring cell survival at 2 uM after 5 days by MTS assay relative to control; assay type: cell-based; settings: 120 h
In short: (§1)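 2008/MRP1 cells (retroviral human MRP1 transfectant; RPMI 1640, 10% FBS) at 4,000 per well, with 100 nM doxorubicin plus crude, unpurified click products in DMSO: 2 µM in the primary screen, 1 µM in the secondary. Incubated 5 days at 37 °C. MTS/PMS added for 2 h at 37 °C, absorbance read at 490 nm. % survival is relative to wells without DOX or product. Run in triplicate, at least three experiments.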

Homo sapiens [3] = species on record: Homo sapiens; assay: Inhibition of P-gp in human LCC6MDR cells assessed as potentiation of paclitaxel-induced cytotoxicity by measuring fold reduction in paclitaxel IC50 at 1 uM after 5 days by MTS assay relative to paclitaxel alone; assay type: cell-based
[4] = target: T1, Multidrug resistance-associated protein 1; assay: Inhibition of MRP1 in human 2008/MRP1 cells assessed as potentiation of doxorubicin-induced cytotoxicity by measuring cell survival at 1 uM after 5 days by MTS assay relative to control; assay type: cell-based; settings: 120 h
In short: as §1

L929 = assay: Cytotoxicity against mouse L929 cells assessed as reduction in cell survival after 5 days by MTS assay; assay type: cell-based; settings: L929, 120 h
Homo sapiens [5] = species on record: Homo sapiens; assay: Effect on doxorubicin influx in human 2008/MRP1 cells at 2 uM incubated up to 60 mins by flow cytometric analysis; assay type: functional, cell-based
Homo sapiens [6] = species on record: Homo sapiens; assay: Effect on MRP1 expression in human 2008/MRP1 cells up to 5 uM after 3 days by FITC staining based flow cytometry; assay type: functional, cell-based
Homo sapiens [7] = species on record: Homo sapiens; assay: Effect on doxorubicin influx in human 2008/P cells at 2 uM incubated up to 60 mins by flow cytometric analysis; assay type: functional, cell-based
[8] = target: T1, Multidrug resistance-associated protein 1; assay: Inhibition of MRP1 in human 2008/MRP1 cells assessed as effect on doxorubicin efflux at 2 uM up to 105 mins by flow cytometric analysis; assay type: cell-based
In short: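 Efflux: cells preloaded with 20 µM DOX in supplemented RPMI1640 for 1 h at 37°C, washed, then kept with or without 2 µM modulator. […] Mean ± SEM; paired t test at each time point.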

[9] = Solubility in NMP/Cremorphol/Tween80/H2O (5:5:4.5:85.5) formulation; assay type: physicochemical
[10] = Plasma concentration in Balb/c mouse at 10 mg/kg, iv measured up to 360 mins by LC-MS/MS analysis; assay type: ADME, organism-based; settings: in vivo, 6 h, BLD = below limit of detection
In short: (§2)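 Female Balb/c mice given 10 mg/kg i.v. (25G needle) of the HCl salt, 1.5 mg/mL in NMP:Cremorphol:Tween 80:H₂O (5:5:4.5:85.5). Cardiac-puncture blood under ether at 15–360 min, 3 mice per time point; plasma spun 16,000 g, stored −20°C. Methanol precipitation with [¹³C6]paclitaxel internal standard; LC-MS/MS, BEH C18, water/methanol with 0.1% formic acid gradient. Mean ± SEM.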

Mus musculus = assay: Time duration at which plasma concentration stays above in vitro EC50 for MRP1 in Balb/c mouse at 10 mg/kg, iv measured up to 360 mins by LC-MS/MS analysis; assay type: ADME, organism-based; settings: in vivo, 6 h
In short: as §2

T1 sequence (P33527 whole entry): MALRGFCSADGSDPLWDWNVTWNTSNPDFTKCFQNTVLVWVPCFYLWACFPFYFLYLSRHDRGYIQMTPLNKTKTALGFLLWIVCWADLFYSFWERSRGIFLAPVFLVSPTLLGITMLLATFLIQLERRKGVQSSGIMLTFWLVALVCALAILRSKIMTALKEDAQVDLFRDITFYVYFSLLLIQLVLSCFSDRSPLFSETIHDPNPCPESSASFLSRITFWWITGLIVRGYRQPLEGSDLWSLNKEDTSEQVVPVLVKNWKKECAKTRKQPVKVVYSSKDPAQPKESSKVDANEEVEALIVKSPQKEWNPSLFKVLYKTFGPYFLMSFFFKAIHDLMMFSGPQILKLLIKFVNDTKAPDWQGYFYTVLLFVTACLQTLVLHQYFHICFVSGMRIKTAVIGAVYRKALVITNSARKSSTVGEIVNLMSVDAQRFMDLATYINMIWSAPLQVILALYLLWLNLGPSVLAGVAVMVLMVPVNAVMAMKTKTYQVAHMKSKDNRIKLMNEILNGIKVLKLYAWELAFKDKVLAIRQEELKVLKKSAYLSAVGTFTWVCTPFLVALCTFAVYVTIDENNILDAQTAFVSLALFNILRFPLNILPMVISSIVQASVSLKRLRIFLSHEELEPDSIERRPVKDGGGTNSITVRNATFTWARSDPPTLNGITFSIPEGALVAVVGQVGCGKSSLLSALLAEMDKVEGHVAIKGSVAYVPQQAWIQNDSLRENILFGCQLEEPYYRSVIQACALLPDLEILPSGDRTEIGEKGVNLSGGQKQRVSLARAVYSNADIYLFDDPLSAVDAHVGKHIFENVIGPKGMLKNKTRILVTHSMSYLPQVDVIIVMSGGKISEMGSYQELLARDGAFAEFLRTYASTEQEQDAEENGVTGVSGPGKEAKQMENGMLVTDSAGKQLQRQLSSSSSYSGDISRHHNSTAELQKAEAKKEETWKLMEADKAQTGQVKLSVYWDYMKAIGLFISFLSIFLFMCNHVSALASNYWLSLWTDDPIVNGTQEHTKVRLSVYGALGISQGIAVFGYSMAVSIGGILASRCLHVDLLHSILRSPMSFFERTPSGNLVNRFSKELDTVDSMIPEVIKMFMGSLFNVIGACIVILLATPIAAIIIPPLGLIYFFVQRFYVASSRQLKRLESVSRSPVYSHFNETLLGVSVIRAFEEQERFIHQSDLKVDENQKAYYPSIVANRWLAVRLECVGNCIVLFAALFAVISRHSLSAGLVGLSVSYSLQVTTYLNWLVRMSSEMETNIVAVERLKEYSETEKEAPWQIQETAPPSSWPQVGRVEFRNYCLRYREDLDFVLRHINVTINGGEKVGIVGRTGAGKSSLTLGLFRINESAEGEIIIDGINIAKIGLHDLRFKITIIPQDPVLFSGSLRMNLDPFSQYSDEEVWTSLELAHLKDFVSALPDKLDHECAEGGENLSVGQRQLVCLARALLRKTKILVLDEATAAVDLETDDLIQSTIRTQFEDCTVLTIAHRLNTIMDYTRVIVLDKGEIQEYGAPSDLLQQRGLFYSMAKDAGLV

O=c1cc(-c2ccccc2)oc2cc(OCCCc3cn(CCOCCOc4ccc5c(=O)cc(-c6ccccc6)oc5c4)nn3)ccc12
selectivity ratio (MRP1): > 336 | viability at 120 h, 2 µM [1]: 98% | Survival [2]: 45% | Ratio IC50 (Homo sapiens [3]): 4 | Survival [4]: 49% | IC50 (L929): > 100 µM

O=c1cc(-c2ccc(OCCOCCn3cc(CCCOc4ccc5c(=O)cc(-c6ccccc6)oc5c4)nn3)cc2)oc2ccccc12
selectivity ratio (MRP1): > 662 | viability at 120 h, 2 µM [1]: 92% | Survival [2]: 23% | Ratio IC50 (Homo sapiens [3]): 19.1 | Survival [4]: 30% | IC50 (L929): > 100 µM

O=c1cc(-c2ccc(OCCCc3cn(CCOCCOc4ccc5c(=O)cc(-c6ccccc6)oc5c4)nn3)cc2)oc2cc(F)ccc12 [listing 1 of 2 here]
Activity (Homo sapiens [5]): inactive | Activity (Homo sapiens [6]): inactive | Ratio IC50 (Homo sapiens [3]): 40.7 | Activity (Homo sapiens [7]): inactive

O=c1cc(-c2ccc(OCCCc3cn(CCOCCOc4ccc(-c5cc(=O)c6ccccc6o5)cc4)nn3)cc2)oc2ccccc12
selectivity ratio (MRP1): 531 | viability at 120 h, 2 µM [1]: 81% | Survival [2]: 29% | Ratio IC50 (Homo sapiens [3]): 31.7 | Survival [4]: 51% | IC50 (L929): 60 µM

O=c1cc(-c2ccc(OCCOCCOCCn3cc(CCCOc4ccc(-c5cc(=O)c6ccc(F)cc6o5)cc4)nn3)cc2)oc2ccccc12
selectivity ratio (MRP1): > 481 | viability at 120 h, 2 µM [1]: 93% | Survival [2]: 44% | Ratio IC50 (Homo sapiens [3]): 4 | Survival [4]: 51% | IC50 (L929): > 100 µM

O=c1cc(-c2ccc(OCCCc3cn(CCOCCOc4ccc5c(=O)cc(-c6ccccc6)oc5c4)nn3)cc2)oc2cc(F)ccc12 [listing 2 of 2 here]
selectivity ratio (MRP1): > 1890 | INH [8]: Active | viability at 120 h, 2 µM [1]: 93% | Survival [2]: 41% | Survival [4]: 49% | IC50 (L929): > 100 µM

O=c1cc(-c2ccc(OCCOCCn3cc(CCCCOc4ccc5c(=O)cc(-c6ccccc6)oc5c4)nn3)cc2)oc2ccccc12
selectivity ratio (MRP1): > 1150 | viability at 120 h, 2 µM [1]: 95% | Survival [2]: 30% | Ratio IC50 (Homo sapiens [3]): 19.8 | Survival [4]: 42% | IC50 (L929): > 100 µM

Cc1ccc2oc(-c3ccc(OCCCCc4cn(CCOCCOCCOc5ccc(-c6cc(=O)c7cc(C)ccc7o6)cc5)nn4)cc3)cc(=O)c2c1
selectivity ratio (MRP1): > 365 | viability at 120 h, 2 µM [1]: 100% | Survival [2]: 38% | Ratio IC50 (Homo sapiens [3]): 58.8 | Survival [4]: 50% | IC50 (L929): > 50 µM

O=c1cc(-c2ccccc2)oc2cc(OCCCc3cn(CCOCCOCCOc4ccc(-c5cc(=O)c6cc(F)ccc6o5)cc4)nn3)ccc12
selectivity ratio (MRP1): > 1050 | viability at 120 h, 2 µM [1]: 88% | Survival [2]: 48% | Ratio IC50 (Homo sapiens [3]): 16 | Survival [4]: 49% | IC50 (L929): > 100 µM

Cc1ccc2oc(-c3ccc(OCCOCCOCCn4cc(CCCOc5ccc(-c6cc(=O)c7ccc(F)cc7o6)cc5)nn4)cc3)cc(=O)c2c1
selectivity ratio (MRP1): > 826 | viability at 120 h, 2 µM [1]: 95% | Survival [2]: 45% | Ratio IC50 (Homo sapiens [3]): 36.9 | Survival [4]: 50% | IC50 (L929): > 100 µM

Cc1ccc2oc(-c3ccc(OCCCCc4cn(CCOCCOc5ccc(-c6cc(=O)c7cc(F)ccc7o6)cc5)nn4)cc3)cc(=O)c2c1
selectivity ratio (MRP1): > 400 | viability at 120 h, 2 µM [1]: 99% | Survival [2]: 30% | Ratio IC50 (Homo sapiens [3]): 99.2 | Survival [4]: 38% | IC50 (L929): > 100 µM

Cc1ccc2oc(-c3ccc(OCCCCc4cn(CCOCCOc5ccc(-c6cc(=O)c7ccccc7o6)cc5)nn4)cc3)cc(=O)c2c1
selectivity ratio (MRP1): > 553 | viability at 120 h, 2 µM [1]: 85% | Survival [2]: 20% | Ratio IC50 (Homo sapiens [3]): 69 | Survival [4]: 25% | IC50 (L929): > 57 µM

O=c1cc(-c2ccccc2)oc2cc(OCCOCc3cn(CCOCCOCCOc4ccc(-c5oc6ccccc6c(=O)c5OCc5ccccc5)cc4)nn3)ccc12
selectivity ratio (MRP1): > 518 | viability at 120 h, 2 µM [1]: 95% | Survival [2]: 45% | Ratio IC50 (Homo sapiens [3]): 46.7 | Survival [4]: 48% | IC50 (L929): > 100 µM

Cc1ccc2oc(-c3ccc(OCCOCCOCCOCCOCCOc4ccc(-c5cc(=O)c6cc(C)ccc6o5)cc4)cc3)cc(=O)c2c1
solubility [9]: Insoluble | Cp [10]: Bld | IC50 (L929): > 100 µM

O=c1cc(-c2ccc(OCCCc3cn(CCOCCOCCOc4ccc(-c5cc(=O)c6cc(F)ccc6o5)cc4)nn3)cc2)oc2cc(F)ccc12
selectivity ratio (MRP1): > 971 | viability at 120 h, 2 µM [1]: 95% | Survival [2]: 42% | Ratio IC50 (Homo sapiens [3]): 22.7 | Survival [4]: 48% | IC50 (L929): > 100 µM

Cc1ccc2oc(-c3ccc(OCCCCc4cn(CCOCCOc5ccc6c(=O)cc(-c7ccccc7)oc6c5)nn4)cc3)cc(=O)c2c1
viability at 120 h, 2 µM [1]: 93% | Survival [2]: 34% | Ratio IC50 (Homo sapiens [3]): 54.7 | Survival [4]: 46% | IC50 (L929): > 100 µM

O=c1cc(-c2ccccc2)oc2cc(OCCN(Cc3ccccc3)Cc3cn(CCOCCOc4ccc(-c5cc(=O)c6cc(F)ccc6o5)cc4)nn3)ccc12
selectivity ratio (MRP1): > 645 | viability at 120 h, 2 µM [1]: 87% | Survival [2]: 36% | Ratio IC50 (Homo sapiens [3]): 26.5 | Survival [4]: 46% | IC50 (L929): > 100 µM

O=c1cc(-c2ccc(OCCOCCn3cc(CCCOc4ccc(-c5cc(=O)c6ccc(F)cc6o5)cc4)nn3)cc2)oc2ccccc12
viability at 120 h, 2 µM [1]: 91% | Survival [2]: 21% | Ratio IC50 (Homo sapiens [3]): 63.5 | Survival [4]: 29% | IC50 (L929): > 100 µM

O=c1cc(-c2ccc(OCCOCCn3cc(COCCOc4ccc5c(=O)cc(-c6ccccc6)oc5c4)nn3)cc2)oc2ccccc12
selectivity ratio (MRP1): > 190 | viability at 120 h, 2 µM [1]: 97% | Survival [2]: 31% | Ratio IC50 (Homo sapiens [3]): 3.3 | Survival [4]: 46% | IC50 (L929): > 50 µM

O=c1cc(-c2ccccc2)oc2cc(OCCN(Cc3ccccc3)Cc3cn(CCOCCOCCOc4ccc(-c5cc(=O)c6cc(F)ccc6o5)cc4)nn3)ccc12
selectivity ratio (MRP1): > 641 | viability at 120 h, 2 µM [1]: 72% | Survival [2]: 44% | Ratio IC50 (Homo sapiens [3]): 16.9 | Survival [4]: 50% | IC50 (L929): > 100 µM

Cl.O=c1cc(-c2ccc(OCCCc3cn(CCOCCOc4ccc5c(=O)cc(-c6ccccc6)oc5c4)nn3)cc2)oc2cc(F)ccc12
Time (Mus musculus): 90 min

Cc1ccc2oc(-c3ccc(OCCCCc4cn(CCOCCOCCOc5ccc(-c6cc(=O)c7cc(F)ccc7o6)cc5)nn4)cc3)cc(=O)c2c1
selectivity ratio (MRP1): > 461 | viability at 120 h, 2 µM [1]: 100% | Survival [2]: 34% | Ratio IC50 (Homo sapiens [3]): 99.2 | Survival [4]: 41% | IC50 (L929): > 100 µM
